Assay results as given in ChEMBL document CHEMBL1154352, “Toll-like receptor 7 selective synthetic oligoribonucleotide agonists: synthesis and structure-activity relationship studies” (J Med Chem, 2009).
The source made the active and inactive calls. No cut-off for these calls is given here.

How the values were obtained:
[1] = Metabolic stability in human serum assessed as full length product remaining after 10 mins by HPLC; type: ADME, cell-free; conditions: read-out: Stability
Summary of the method: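 About 0.5 A260 units compound in 1% human serum in PBS, 37 °C; aliquot taken at 10 min, analysed by anion-exchange HPLC for percent intact full-length product.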

Splenocyte [2] = assay: Immunomodulatory activity in C57BL/6 mouse splenocytes bearing TLR7 receptor assessed as IL6 release at 100 ug/ml after 24 hrs by ELISA; type: functional, cell-based
Summary of the method: (§1)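 C57BL/6 splenocytes in RPMI 1640 with 10% FBS, penicillin/streptomycin, 2 mM L-glutamine, plated at 5 × 10^6 cells/mL; compounds in PBS added, 37 °C for 24 h. Supernatant IL-12 and IL-6 by ELISA; representative of three independent experiments.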

Homo sapiens = organism: Homo sapiens; assay: Ratio of human TLR7 activity to human TLR8 activity
Summary of the method: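 TLR7/TLR8 ratio computed from fold NF-κB (SEAP reporter) activation in HEK293 cells stably expressing human TLR7 versus TLR8, compounds at 50 μg/mL, 18 h exposure; representative of three independent experiments.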

[3] = target: T1, Toll-like receptor 7 (Homo sapiens) (UniProt Q9NYK1); assay: Activation of human TLR7 expressed in HEK293XL assessed as fold induction of NF-kappaB activity at 50 ug/ml after 18 hrs by reporter gene assay relative to control
T1 sequence (whole entry): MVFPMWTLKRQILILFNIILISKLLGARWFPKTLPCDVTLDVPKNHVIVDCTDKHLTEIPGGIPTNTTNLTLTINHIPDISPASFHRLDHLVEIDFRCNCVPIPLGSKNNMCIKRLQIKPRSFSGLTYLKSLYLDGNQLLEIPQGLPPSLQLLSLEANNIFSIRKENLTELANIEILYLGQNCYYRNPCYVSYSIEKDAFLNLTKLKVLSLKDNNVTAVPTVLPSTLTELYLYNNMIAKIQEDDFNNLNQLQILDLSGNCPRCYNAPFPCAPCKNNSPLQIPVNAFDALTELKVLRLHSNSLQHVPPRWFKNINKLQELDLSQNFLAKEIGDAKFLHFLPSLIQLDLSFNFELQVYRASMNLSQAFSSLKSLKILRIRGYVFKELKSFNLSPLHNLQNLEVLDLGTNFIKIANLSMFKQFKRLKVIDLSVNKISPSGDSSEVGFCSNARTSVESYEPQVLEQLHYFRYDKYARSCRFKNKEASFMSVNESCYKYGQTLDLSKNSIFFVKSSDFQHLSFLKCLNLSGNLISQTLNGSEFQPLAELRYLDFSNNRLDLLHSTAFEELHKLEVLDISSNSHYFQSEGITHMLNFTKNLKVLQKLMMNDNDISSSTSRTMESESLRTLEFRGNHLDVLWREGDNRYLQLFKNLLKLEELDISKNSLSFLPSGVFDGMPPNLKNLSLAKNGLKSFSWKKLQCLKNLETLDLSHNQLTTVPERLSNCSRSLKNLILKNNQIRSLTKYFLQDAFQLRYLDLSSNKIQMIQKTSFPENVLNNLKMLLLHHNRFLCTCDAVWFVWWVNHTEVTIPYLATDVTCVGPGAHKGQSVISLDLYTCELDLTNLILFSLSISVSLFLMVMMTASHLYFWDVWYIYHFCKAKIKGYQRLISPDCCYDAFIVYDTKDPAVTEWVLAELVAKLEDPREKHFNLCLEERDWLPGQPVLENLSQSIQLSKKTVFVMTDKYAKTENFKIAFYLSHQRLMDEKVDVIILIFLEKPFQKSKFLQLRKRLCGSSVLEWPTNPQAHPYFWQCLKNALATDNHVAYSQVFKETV
Summary of the method: (§2)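 HEK293 cells stably expressing human TLR7 or TLR8, transiently transfected with SEAP reporter plasmid; medium replaced, SIMRA compounds added, 18 h incubation. Supernatant SEAP measured by QuantiBlue; expressed as fold increase in NF-κB activity over PBS control. Tabulated data at 50 μg/mL, representative of three independent experiments.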

Splenocyte [4] = assay: Immunomodulatory activity in C57BL/6 mouse splenocytes bearing TLR7 receptor assessed as IL12 release at 100 ug/ml after 24 hrs by ELISA; type: functional, cell-based; summary of the method: as §1
[5] = target: T2, Toll-like receptor 8 (Homo sapiens) (UniProt Q9NR97); assay: Activation of human TLR8 expressed in HEK293XL assessed as fold induction of NF-kappaB activity at 50 ug/ml after 18 hrs by reporter gene assay relative to control; summary of the method: as §2
T2 sequence (whole entry): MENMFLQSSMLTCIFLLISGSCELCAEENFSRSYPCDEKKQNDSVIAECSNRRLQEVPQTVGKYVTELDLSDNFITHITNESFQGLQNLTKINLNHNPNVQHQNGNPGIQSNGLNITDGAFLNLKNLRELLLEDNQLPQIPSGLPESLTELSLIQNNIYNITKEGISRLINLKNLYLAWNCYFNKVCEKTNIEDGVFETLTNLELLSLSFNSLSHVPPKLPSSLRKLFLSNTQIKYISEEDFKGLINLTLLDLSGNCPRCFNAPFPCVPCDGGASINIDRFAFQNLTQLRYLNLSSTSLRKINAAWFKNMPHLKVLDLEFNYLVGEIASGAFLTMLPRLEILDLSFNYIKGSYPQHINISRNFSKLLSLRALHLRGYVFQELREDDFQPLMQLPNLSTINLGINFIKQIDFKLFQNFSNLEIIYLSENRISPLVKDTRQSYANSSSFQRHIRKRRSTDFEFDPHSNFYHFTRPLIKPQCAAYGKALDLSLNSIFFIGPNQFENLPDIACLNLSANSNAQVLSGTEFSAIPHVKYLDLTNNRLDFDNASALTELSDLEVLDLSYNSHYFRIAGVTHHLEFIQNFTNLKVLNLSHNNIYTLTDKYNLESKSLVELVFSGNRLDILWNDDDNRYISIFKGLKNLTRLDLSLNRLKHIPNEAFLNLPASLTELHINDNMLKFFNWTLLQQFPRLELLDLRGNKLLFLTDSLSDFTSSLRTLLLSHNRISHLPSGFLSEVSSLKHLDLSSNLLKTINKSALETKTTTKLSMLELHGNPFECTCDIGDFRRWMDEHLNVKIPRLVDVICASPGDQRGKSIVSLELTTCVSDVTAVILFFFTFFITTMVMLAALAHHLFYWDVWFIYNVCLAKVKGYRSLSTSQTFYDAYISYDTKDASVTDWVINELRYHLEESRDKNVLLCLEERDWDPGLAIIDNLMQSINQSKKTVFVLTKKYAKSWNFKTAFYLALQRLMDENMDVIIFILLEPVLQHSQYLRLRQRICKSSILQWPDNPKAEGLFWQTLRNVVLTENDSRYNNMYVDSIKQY

remaining at 10 min [1]: 82%
Activity (Splenocyte [2]): Active
Ratio (Homo sapiens): 114
fold change (FC) [3]: 22.9
Activity (Splenocyte [4]): Active
fold change (FC) [5]: 0.2
Structure (SMILES): Nc1ccn([C@@H]2O[C@H](COP(=O)(S)O[C@H]3[C@@H](O)[C@H](n4cnc5c(N)ncnc54)O[C@@H]3COP(=O)(S)O[C@H]3[C@@H](O)[C@H](n4ccc5c(=O)[nH]c(N)nc54)O[C@@H]3COP(=O)(S)O[C@H]3[C@@H](O)[C@H](n4ccc(=O)[nH]c4=O)O[C@@H]3COP(=O)(S)O[C@H]3[C@@H](O)[C@H](n4ccc(=O)[nH]c4=O)O[C@@H]3COP(=O)(S)O[C@H]3[C@@H](O)[C@H](n4cnc5c(N)ncnc54)O[C@@H]3COP(=O)(S)O[C@H]3[C@@H](O)[C@H](n4cnc5c(N)ncnc54)O[C@@H]3CO)[C@@H](OP(=O)(S)OC[C@H]3O[C@@H](n4ccc5c(=O)[nH]c(N)nc54)[C@H](O)[C@@H]3OP(=O)(S)OC[C@H]3O[C@@H](n4ccc(N)nc4=O)[C@H](O)[C@@H]3OP(=O)(S)OC[C@H]3O[C@@H](n4ccc(=O)[nH]c4=O)[C@H](O)[C@@H]3OP(=O)(S)OC[C@H]3O[C@@H](n4ccc5c(=O)[nH]c(N)nc54)[C@H](O)[C@@H]3OP(=O)(S)OCC(O)COP(=O)(S)O[C@H]3[C@@H](O)[C@H](n4ccc5c(=O)[nH]c(N)nc54)O[C@@H]3COP(=O)(S)O[C@H]3[C@@H](O)[C@H](n4ccc(=O)[nH]c4=O)O[C@@H]3COP(=O)(S)O[C@H]3[C@@H](O)[C@H](n4ccc(N)nc4=O)O[C@@H]3COP(=O)(S)O[C@H]3[C@@H](O)[C@H](n4ccc5c(=O)[nH]c(N)nc54)O[C@@H]3COP(=O)(S)O[C@H]3[C@@H](O)[C@H](n4ccc(N)nc4=O)O[C@@H]3COP(=O)(S)O[C@H]3[C@@H](O)[C@H](n4cnc5c(N)ncnc54)O[C@@H]3COP(=O)(S)O[C@H]3[C@@H](O)[C@H](n4ccc5c(=O)[nH]c(N)nc54)O[C@@H]3COP(=O)(S)O[C@H]3[C@@H](O)[C@H](n4ccc(=O)[nH]c4=O)O[C@@H]3COP(=O)(S)O[C@H]3[C@@H](O)[C@H](n4ccc(=O)[nH]c4=O)O[C@@H]3COP(=O)(S)O[C@H]3[C@@H](O)[C@H](n4cnc5c(N)ncnc54)O[C@@H]3COP(=O)(S)O[C@H]3[C@@H](O)[C@H](n4cnc5c(N)ncnc54)O[C@@H]3CO)[C@H]2O)c(=O)n1 (stereo partly specified)
